# Measured values of several laboratories.
# ADORA3: Adenosine receptor A3 (ADORA3, Homo sapiens, UniProt P0DMS8)
# Liver carboxylesterase: Liver carboxylesterase (Sus scrofa, UniProt Q29550)
# DRD2: D(2) dopamine receptor (DRD2, Homo sapiens, UniProt P14416)
SMILES,target,assay,setting,Ki
CCCC[C@H](NC(=O)[C@H](CO)NC(=O)[C@H](Cc1ccc(O)cc1)NC(=O)[C@H](CO)NC(C)=O)C(=O)N[C@@H](CCC(=O)O)C(=O)N[C@@H](Cc1c[nH]cn1)C(=O)N[C@@H](C)C(=O)N[C@@H](CCCNC(=N)N)C(=O)N[C@@H](Cc1c[nH]c2ccccc12)C(=O)NCC(=O)N[C@@H](CCCCN)C(=O)N1CCC[C@H]1C(=O)N[C@H](C(=O)NCC(=O)N[C@@H](CCCCN)C(=O)N[C@@H](CCCCN)C(=O)N[C@@H](CCCNC(=N)N)C(N)=O)C(C)C,"Melanocortin receptor 3 (MC3R, Homo sapiens, UniProt P41968)","ligand displacement in cells, radioligand",,> 1 µM
CCN1CCCn2c1nc1c2c(=O)n(C)c(=O)n1C,ADORA3,"ligand displacement, radioligand",cell membranes,> 10 µM
CCNC(=O)[C@H]1O[C@@H](n2cnc3c(N)nc(NN=C[C@H]4CCC=CO4)nc32)[C@H](O)[C@@H]1O,ADORA3,"ligand displacement, radioligand",,0.00451 µM
OC[C@H]1OC(O)[C@H](O)[C@@H](O)[C@H]1O (stereo partly shown),"Alpha-galactosidase A (GLA, Homo sapiens, UniProt P06280)","enzyme activity, inhibitor",,16000 µM
CCCCN1CCCn2c1nc1c2c(=O)n(C)c(=O)n1C,ADORA3,"ligand displacement, radioligand",cell membranes,> 10 µM
CCCCC[C@H](O)/C=C/[C@H]1[C@H](O)CC(=O)[C@@H]1C/C=C\CCCC(=O)O,Liver carboxylesterase,"enzyme activity, inhibitor, HPLC",pH 7.4,> 28 µM
C=CCN1CCCn2c1nc1c2c(=O)n(C)c(=O)n1C,ADORA3,"ligand displacement, radioligand",cell membranes,> 10 µM
CCCCN1CCC(COC(=O)c2ccc(N)c(OCF)c2)CC1,"5-hydroxytryptamine receptor 1E (HTR1E, Homo sapiens, UniProt P28566)","cell-free assay, radioligand",,> 10 µM
Oc1ccc(CCC2=NCCN2CCc2ccccc2)cc1,DRD2,"ligand displacement, radioligand",,0.794 µM
O=C1c2ccccc2CCCN1CCCCN1CCN(c2ccccn2)CC1,DRD2,"ligand displacement, radioligand",,0.209 µM
CC(C)CN1CCCn2c1nc1c2c(=O)n(C)c(=O)n1C,ADORA3,"ligand displacement, radioligand",cell membranes,> 10 µM
COc1ccc2c(c1)C(=O)N(CCN1CCN(c3ccccc3OC)CC1)C2,DRD2,"ligand displacement, radioligand",,1.65 µM
CC[C@H](C)[C@H](NC(=O)CN)C(=O)N[C@H](C(=O)N[C@@H](CC(N)=O)C(=O)N[C@H](C(=O)N[C@@H](CC(C)C)C(=O)N[C@@H](CCC(N)=O)C(=O)N[C@@H](CCCCN)C(=O)N[C@@H](Cc1ccc(O)cc1)C(=O)N[C@@H](Cc1ccc(O)cc1)C(=O)N[C@@H](CO)C(=O)N[C@@H](CCCNC(=N)N)C(=O)N[C@H](C(=O)N[C@@H](CCCNC(=N)N)C(=O)NCC(=O)NCC(=O)N[C@@H](CCCNC(=N)N)C(=O)N[C@H]1CSSC[C@@H](C(=O)N[C@@H](CO)C(=O)N[C@H](C(=O)N[C@@H](CCCNC(=N)N)C(=O)NCC(=O)N[C@@H](CCCNC(=N)N)C(=O)N[C@@H](CCCCN)C(=O)N[C@@H](CO)C(=O)N[C@@H](CO)C(=O)N[C@@H](CCCNC(=N)N)C(=O)N[C@@H](CCCNC(=N)N)C(=O)N[C@@H](CCCCN)C(=O)N[C@@H](CCCCN)C(N)=O)[C@@H](C)O)NC(=O)[C@H](CCCCN)NC(=O)CNC(=O)[C@H]([C@@H](C)CC)NC(=O)[C@H](CCC(N)=O)NC(=O)[C@H](CCC(=O)O)NC(=O)[C@H](CCC(=O)O)NC(=O)[C@H](CCCCN)NC(=O)[C@@H]2CCCN2C(=O)[C@H](CC(C)C)NC(=O)[C@H](CO)NC(=O)[C@H](CO)NC(=O)[C@H](CC(C)C)NC(=O)[C@H](C(C)C)NC(=O)[C@H](C)NC1=O)C(C)C)[C@@H](C)O)[C@@H](C)CC,"Melanocyte-stimulating hormone receptor (MC1R, Homo sapiens, UniProt Q01726)",ligand displacement in cells,,0.373 µM
CC/C=C\C/C=C\C/C=C\C/C=C\C/C=C\C/C=C\CCC(=O)O,Liver carboxylesterase,"enzyme activity, inhibitor, HPLC",pH 7.4,3.7 µM
CC(C)CCCC(C)N1CCCn2c1nc1c2c(=O)n(C)c(=O)n1C (stereo not shown),ADORA3,"ligand displacement, radioligand",cell membranes,2.57 µM
CNC(=O)[C@@]12C[C@@H]1[C@@H](n1cnc3c(NCc4cn(-c5ccc(F)c(N)c5)nn4)nc(Cl)nc31)[C@H](O)[C@@H]2O,ADORA3,"ligand displacement, radioligand",cell membranes,0.0226 µM
CCCCCCN1CCCn2c1nc1c2c(=O)n(C)c(=O)n1C,ADORA3,"ligand displacement, radioligand",cell membranes,> 10 µM
CCCCC[C@H](O)/C=C/[C@H]1C=CC(=O)[C@@H]1C/C=C\CCCC(=O)O,Liver carboxylesterase,"enzyme activity, inhibitor, HPLC",pH 7.4,12 µM
NCCCC[C@H](NC(=O)[C@@H]1CCCN1C(=O)[C@@H]1CSSC[C@H](N)C(=O)N[C@@H](Cc2ccc(O)cc2)C(=O)N[C@@H](Cc2ccccc2)C(=O)N[C@@H](CCC(N)=O)C(=O)N[C@@H](CC(N)=O)C(=O)N1)C(=O)NCC(N)=O,"Vasopressin V2 receptor (AVPR2, Homo sapiens, UniProt P30518)","ligand displacement, radioligand",cell membranes,0.01 µM
